Only some compounds are listed: those with a hit (about 4.9% of all), similar ones and a draw of the others.
STAT1 act: increases IFN-gamma driven STAT1 reporter signal; activation (% of control), % at 5.5 µM; NIH 3T3 STAT1-luciferase reporter, luminescence; 100% = IFN-gamma alone, no compound; 2.6% of 200,000 active;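 active means activation above the screen-wide mean activation plus 3 SD, cut at about 130% in these data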
STAT1 inh: STAT1 signaling inhibition. NIH 3T3 STAT1-luciferase reporter, IFN-gamma, luminescence. inhibition, % at 5.5 µM. 0.35% of 200,000 active. AID 920;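 active means inhibition above a set limit, the mean inhibition across all tested compounds plus 3 SD, cut at about 34% in these data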
STAT3 activator: increases IL-6 driven STAT3 reporter signal; U3A cells, IL-6 STAT3-luciferase reporter, luminescence; 100% = signal with IL-6 EC80 alone; activation (% of control), % at 5.6 µM; 0.91% of 190,000 active;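 active means activation above the screen-wide mean of compound activation plus 3 SD, cut at about 130% in these data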
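Material: human STAT1-deficient U3A cells with stable STAT3-luciferase reporter / Probe or stimulus: IL-6 stimulus at 33 ng/mL final / Schedule: 1 h compound pre-exposure, 6 h IL-6 stimulation, 37 °C / Technique: luminescence / Read-out basis: percent of IL-6-only median luminescence / Control set: IL-6-only high control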
APP 5'UTR act: APP 5'UTR luciferase reporter activation; SH-SY5Y APP 5'UTR luciferase reporter, luminescence; zero percent = DMSO vehicle wells; 1% of 190,000 active; activation, % at 2 µM;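 active means activation above a set limit, based on mean plus 3 SD of controls, cut at about 140% in these data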
NF-kB expr up: raises NF-kB expression in human neuronal cells. AID 1239. NF-kB reporter expression; stronger effect = higher value. fold change at 12.5 µM. 1.6% of 190,000 active; in the data active means fold change above about 3.3
STAT3 inh: inhibitors of IL-6 induced STAT3 signaling; AID 862; 0.89% of 190,000 active; inhibition, % at 5.5 µM; U3A cells, IL-6 STAT3-luciferase reporter, luminescence; host cell line lacks STAT1;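 active means inhibition above the mean inhibition across all screened compounds plus 3 SD, cut at about 44% in these data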
STAT1 activ conf: STAT1 activation, confirmation assay. shares compounds with STAT1 act. NIH 3T3 STAT1-luciferase reporter, IFN-gamma potentiation, luminescence; 100% = IFN-gamma EC80 alone, no compound. activation (% of control), % at 5.7 µM. 97% of 1,200 active. AID 1262;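 active means activation above a set limit carried over from the earlier primary STAT1 screen, cut at about 140% in these data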
NFkB act: NF-kappaB activation in STAT1 activator counter-screen; shares compounds with STAT1 act; HEK293T NF-kB luciferase reporter, TNF-alpha stimulated, luminescence; 100% = TNF-alpha with vehicle only; activation (% of control), % at 5.7 µM; 43% of 1,200 active;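 active means activation above the mean of solvent-only control wells plus 3 SD, set per campaign, cut at about 130% in these data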;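 further: TNF-alpha given at a submaximal dose yielding about 80% of full reporter signal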
STAT3 act STAT1c: counter-screen for STAT1 activators: human STAT3 activation; activation (% of control), % at 5.7 µM; 46% of 1,200 active; U3A cells STAT3-luciferase reporter, IL-6, luminescence; cells lack STAT1; 100 = IL-6 alone, no compound effect; shares compounds with STAT1 act;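 active means activation above the solvent-only control well mean plus 3 SD, set per plate batch, cut at about 110% in these data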;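 further: higher means more STAT3 reporter activation so hits are non-selective activators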
Large screens that a line does not name were inactive (follow-up assays come after a bar, where shown).

COc1ccc(N=C(C)C2=C(O)c3ccccc3C2=O)cc1	STAT1 act 165, APP 5'UTR act 206, NF-kB expr up 5.4 | STAT1 activ conf 209 | NFkB act inactive | STAT3 act STAT1c inactive
Cc1cc(NC(=O)c2ccc(C#N)cc2)on1	none
Cn1cc(CNCCN2CCCCC2=O)c(-c2cccc(Cl)c2)n1	none
O=C(Oc1c(CN2CCOCC2)cc(Cl)c2cccnc12)c1ccccc1Cl	none
CSCC(=O)Nc1nc(-c2ccc3c(c2)OCCO3)cs1	STAT1 act 158, APP 5'UTR act 153, NF-kB expr up 4.8 | STAT1 activ conf 189 | NFkB act 139 | STAT3 act STAT1c 114
Cc1ccc(C(=O)Nc2nc3ccccc3s2)s1	STAT1 act 157, APP 5'UTR act 157, NF-kB expr up 4.2 | STAT1 activ conf 264 | NFkB act inactive | STAT3 act STAT1c inactive
CCOc1ccccc1NC(=O)CSc1nccn1-c1ccccc1	none
Clc1ccc(-c2cn3cc(Br)ccc3n2)cc1Cl	STAT1 act 165, APP 5'UTR act 201, NF-kB expr up 7.2 | STAT1 activ conf 222 | NFkB act inactive | STAT3 act STAT1c 122
COc1ccc(C(=O)COC(=O)CCn2nnc(-c3cccs3)n2)cc1	none
CC(C)c1ccc(NC(=O)c2snc3ccc(Cl)cc23)cc1	STAT1 act 158 | STAT1 activ conf 194 | NFkB act inactive | STAT3 act STAT1c 139
O=C(COC(=O)c1cccnc1Cl)Nc1ccc2c(c1)OCO2	none
CCc1ccc(/C=N/NC(=O)c2cc(C3CC3)nc3ccc(Br)cc23)s1	none
N#CC1=C(N)N(c2ncn[nH]2)C2=C(C(=O)CCC2)C1c1ccc(F)cc1 (centres undefined)	none
COc1cc(C(=O)NNC(=O)Nc2ccc([N+](=O)[O-])cc2)cc(OC)c1OC	none
Cc1occc1C(=O)Nc1ccc2c(c1)CCC2	STAT1 act 156, APP 5'UTR act 144, NF-kB expr up 4.7 | STAT1 activ conf 176 | NFkB act inactive | STAT3 act STAT1c inactive
COc1ccc(Nc2nccc3c2nnn3C)cc1	STAT1 act 154, APP 5'UTR act 137 | STAT1 activ conf 167 | NFkB act inactive | STAT3 act STAT1c inactive
O=C(CC1Nc2ccccc2NC1=O)c1ccccc1 (centres undefined)	STAT1 act 156.2 | STAT1 activ conf 206.2 | NFkB act inactive | STAT3 act STAT1c 165.2
CC(=O)Nc1sc2c(c1-c1nc3ccccc3s1)CCN(C(C)C)C2	STAT1 act 285 (no result: STAT3 activator, STAT3 inh) | STAT1 activ conf 202 | NFkB act 191 | STAT3 act STAT1c 202
COc1ccc(Cl)cc1NC(=O)CSc1nnc(Cc2cccn2C)n1-c1ccc(F)cc1	none
CCCCNC(=O)CSc1nc2ccc(N3CCOCC3)cc2c(=O)n1Cc1ccc(OC)cc1	STAT1 act 157.6 | STAT1 activ conf 147.7 | NFkB act inactive | STAT3 act STAT1c 116.9
CCN(CC)C(=O)CN1C(=O)NC2(CCc3ccccc3C2)C1=O (centres undefined)	none
COC(=O)c1ccccc1NC(=O)c1noc2c1CCCC2	none
C=CCc1ccc(OCCOCCOc2ccccc2[N+](=O)[O-])c(OC)c1	none
Cc1cccc(/N=C/c2c(O)[nH]c3ccccc23)n1	STAT1 act 158, NF-kB expr up 3.4 | STAT1 activ conf 171 | NFkB act inactive | STAT3 act STAT1c 124
c1ccc(CCNc2ncnc3sccc23)nc1	none
Oc1ccc2cc(Br)ccc2c1CN1CCCC1	none
Cc1ccc(-n2c(C)cc(C(=O)CSc3nnnn3C)c2C)cc1	STAT1 act 161.5, APP 5'UTR act 168.1, NF-kB expr up 5.38 | STAT1 activ conf 200.5 | NFkB act inactive | STAT3 act STAT1c 114.0
Cc1ccc(CNc2ccc3c(c2)ncn3C(C)(C)C)cc1	STAT1 act 167, APP 5'UTR act 165 | STAT1 activ conf 198 | NFkB act 135 | STAT3 act STAT1c 128
Fc1ccc(NC(=S)Nc2cccnc2)c(F)c1F	none
CCc1ccc(CN(C)C(=O)CCc2nnc(CCc3cccc(OC)c3)o2)nc1	none
CC(=O)c1cccc(N/C=C\C(=O)c2ccc(C)cc2)c1	STAT1 act 180, APP 5'UTR act 155, NF-kB expr up 6.7 | STAT1 activ conf 211 | NFkB act inactive | STAT3 act STAT1c inactive
CCCCNC(=O)Nc1nc2ccccc2s1	STAT1 act 152, APP 5'UTR act 148 | STAT1 activ conf 186 | NFkB act inactive | STAT3 act STAT1c 116
CCn1nnnc1NCc1cccc(Cl)c1	none
COCC(=O)Nc1ccc(C(=O)Nc2ccccc2Cl)cc1	none
CC(=O)c1cccc(NC(=S)NC(=O)c2ccc(Cl)cc2)c1	STAT1 act 162 | STAT1 activ conf 173 | NFkB act inactive | STAT3 act STAT1c inactive
CC(=O)C(/C=N/c1cc(-c2ccc(C)cc2)nn1-c1ccccc1)=C(\C)O	STAT1 act 159 | STAT1 activ conf 161 | NFkB act inactive | STAT3 act STAT1c inactive
O=[N+]([O-])c1ccccc1OCc1nc(-c2cccs2)no1	STAT1 act 180, APP 5'UTR act 185, NF-kB expr up 7.6 | STAT1 activ conf 226 | NFkB act 142 | STAT3 act STAT1c 122
COc1ccc2oc(=O)c(-c3cn4ccc(C)cc4n3)cc2c1	none
COc1ccc2nc(Nc3nc(C)c(C(C)=O)s3)sc2c1	STAT1 act 164 | STAT1 activ conf 180 | NFkB act inactive | STAT3 act STAT1c inactive
O=S(=O)(Cc1ccccc1)NCC1CCCN(Cc2ccc(F)c(F)c2)C1 (centres undefined)	none
CCCc1cc(C(=O)O)c2ccccc2n1	none
COc1ccc(/C=N/Nc2ncc(Br)cn2)c(OC)c1	STAT1 act 165, NF-kB expr up 3.7 | STAT1 activ conf 204 | NFkB act 134 | STAT3 act STAT1c 114
O=C(Nc1nc2ccc(C(=O)N3CCCCC3)cc2s1)C1CCCCC1	none
CC(CNC(=O)CC(C)(C)C)NC(=O)CC(C)(C)C (centres undefined)	none
CC(C)C(=O)Nc1cccc(-c2cn3ccccc3n2)c1	none
COC(=O)c1ccc(NC(=S)Nc2ccccn2)cc1	STAT1 act 165 (no result: APP 5'UTR act) | STAT1 activ conf 190 | NFkB act 135 | STAT3 act STAT1c inactive
Cc1ccc(S(=O)(=O)N2CCOCC2)cc1NC(=O)CSc1nnnn1C	none
